According to ChEMBL document CHEMBL1144511, “Synthesis and biological evaluation of phenolic Mannich bases of benzaldehyde and (thio)semicarbazone derivatives against the cysteine protease falcipain-2 and a chloroquine resistant strain of Plasmodium falciparum” (Bioorg Med Chem, 2007):

Experiments:
Falcipain 2 = molecular target: T1, Falcipain 2 (Plasmodium falciparum, UniProt Q9N6S8); test: Inhibition of Plasmodium falciparum recombinant falcipain-2
T1 sequence (Q9N6S8 whole entry): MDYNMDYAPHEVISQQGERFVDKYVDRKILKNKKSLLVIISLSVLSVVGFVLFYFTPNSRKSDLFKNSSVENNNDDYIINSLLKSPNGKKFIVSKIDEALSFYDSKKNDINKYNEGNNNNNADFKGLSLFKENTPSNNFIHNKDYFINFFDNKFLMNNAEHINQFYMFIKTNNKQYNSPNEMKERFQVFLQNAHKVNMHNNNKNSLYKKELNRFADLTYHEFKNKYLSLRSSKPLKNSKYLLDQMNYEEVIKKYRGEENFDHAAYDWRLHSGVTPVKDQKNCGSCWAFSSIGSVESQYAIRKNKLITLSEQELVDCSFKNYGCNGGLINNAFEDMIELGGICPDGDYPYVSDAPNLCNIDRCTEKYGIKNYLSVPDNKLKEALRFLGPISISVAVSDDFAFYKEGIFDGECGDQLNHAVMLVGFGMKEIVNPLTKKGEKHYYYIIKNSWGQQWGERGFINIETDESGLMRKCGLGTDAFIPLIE
Outline: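 Recombinant enzyme (~1 nM) preincubated 30 min at room temperature with inhibitor dilutions (from 100× DMSO stocks) in 100 mM sodium acetate pH 5.5, 10 mM dithiothreitol; benzyloxycarbonyl peptide fluorogenic substrate then added, fluorescence followed continuously 30 min at room temperature. IC50 from activity versus inhibitor concentration plots.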

Plasmodium falciparum = test: Antiparasitic activity against Plasmodium falciparum W2; format: functional, organism-based
Outline: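 W2 (chloroquine-resistant) P. falciparum cultured at 1% parasitaemia, 2% haematocrit. Inhibitors from 10 mM DMSO stocks added to 20 μM final, then serially diluted to 10 μM, 2 μM, 0.4 μM, 80, 16 and 3.2 nM, in duplicate plates. Cultures kept 2 days at 37 °C, washed and fixed in 1% formaldehyde/PBS. Parasitaemia read by flow cytometry with YOYO-1 DNA stain.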

For `NC(=S)N/N=C/c1ccc(O)c(CN2CCCCC2)c1O`, the IC50 (Falcipain 2) was 3.8 µM and the IC50 (Plasmodium falciparum) was greater than 10 µM.
`NC(=O)N/N=C/c1ccc(O)c(CN2CCN(c3ccnc4cc(Cl)ccc34)CC2)c1O` gave an IC50 (Falcipain 2) greater than 20 µM and an IC50 (Plasmodium falciparum) of 0.25 µM.
Work on `O=C(NCCNc1ccnc2cc(Cl)ccc12)N/N=C/c1ccc(O)c(CN2CCCC2)c1O` yielded an IC50 (Falcipain 2) of 0.72 µM and an IC50 (Plasmodium falciparum) of 1.07 µM.
With `NC(=S)N/N=C/c1ccc(O)c(CN2CCN(c3ccnc4cc(Cl)ccc34)CC2)c1O` the IC50 (Falcipain 2) was 2.25 µM and the IC50 (Plasmodium falciparum) was 3.75 µM.
With `O=Cc1ccc(O)c(CN2CCOCC2)c1O` the IC50 (Falcipain 2) was greater than 20 µM and the IC50 (Plasmodium falciparum) was greater than 10 µM.
`CN1CCN(Cc2c(O)ccc(C=O)c2O)CC1` gave an IC50 (Falcipain 2) greater than 20 µM and an IC50 (Plasmodium falciparum) greater than 10 µM.
`O=C(NCCNc1ccnc2cc(Cl)ccc12)N/N=C/c1ccc(O)c(CN2CCCCC2)c1O` was tested, and the IC50 (Falcipain 2) was 0.63 µM and the IC50 (Plasmodium falciparum) was 0.27 µM.
With `CCN(CC)Cc1c(O)ccc(C=O)c1O` the IC50 (Falcipain 2) was greater than 20 µM and the IC50 (Plasmodium falciparum) was greater than 10 µM.
For `O=Cc1ccc(O)c(CN2CCCC2)c1O`, the IC50 (Falcipain 2) was greater than 20 µM and the IC50 (Plasmodium falciparum) was greater than 10 µM.
In the case of `CCN(CC)Cc1c(O)ccc(/C=N/NC(N)=S)c1O`, the IC50 (Falcipain 2) is reported as 11.1 µM and the IC50 (Plasmodium falciparum) is reported as greater than 10 µM.
Molecule `O=Cc1ccc(O)c(CN2CCN(c3ccnc4cc(Cl)ccc34)CC2)c1O` has an IC50 (Falcipain 2) greater than 20 µM and an IC50 (Plasmodium falciparum) of 1.07 µM.
`NC(=S)N/N=C/c1ccc(O)c(CN2CCOCC2)c1O` was tested, and the IC50 (Falcipain 2) was greater than 20 µM and the IC50 (Plasmodium falciparum) was greater than 10 µM.
`NC(=S)N/N=C/c1ccc(O)c(CN2CCCC2)c1O` showed an IC50 (Falcipain 2) of 5.85 µM and an IC50 (Plasmodium falciparum) greater than 10 µM.
In the case of `O=C(NCCNc1ccnc2cc(Cl)ccc12)N/N=C/c1ccc(O)c(CN2CCN(c3ccnc4cc(Cl)ccc34)CC2)c1O`, the IC50 (Falcipain 2) is reported as 3.16 µM and the IC50 (Plasmodium falciparum) is reported as 0.077 µM.
In the case of `CN1CCN(Cc2c(O)ccc(/C=N/NC(N)=S)c2O)CC1`, the IC50 (Falcipain 2) is reported as 18.2 µM and the IC50 (Plasmodium falciparum) is reported as greater than 10 µM.
Molecule `CN1CCN(Cc2c(O)ccc(/C=N/NC(=O)NCCNc3ccnc4cc(Cl)ccc34)c2O)CC1` has an IC50 (Falcipain 2) greater than 20 µM and an IC50 (Plasmodium falciparum) of 0.38 µM.
With `O=C(NCCNc1ccnc2cc(Cl)ccc12)N/N=C/c1ccc(O)c(CN2CCOCC2)c1O` the IC50 (Falcipain 2) was greater than 20 µM and the IC50 (Plasmodium falciparum) was 0.11 µM.
`O=Cc1ccc(O)c(CN2CCCCC2)c1O` gave an IC50 (Falcipain 2) greater than 20 µM and an IC50 (Plasmodium falciparum) greater than 10 µM.
In the case of `CCN(CC)Cc1c(O)ccc(/C=N/NC(=O)NCCNc2ccnc3cc(Cl)ccc23)c1O`, the IC50 (Falcipain 2) is reported as 2.6 µM and the IC50 (Plasmodium falciparum) is reported as 0.44 µM.
